What was measured:
Settings in all cases: stereoisomer not certain
OR10G2 (Homo sapiens) = target: T1, OR10G2 (Homo sapiens) (UniProt Q8NGC3)
T1 sequence (whole entry): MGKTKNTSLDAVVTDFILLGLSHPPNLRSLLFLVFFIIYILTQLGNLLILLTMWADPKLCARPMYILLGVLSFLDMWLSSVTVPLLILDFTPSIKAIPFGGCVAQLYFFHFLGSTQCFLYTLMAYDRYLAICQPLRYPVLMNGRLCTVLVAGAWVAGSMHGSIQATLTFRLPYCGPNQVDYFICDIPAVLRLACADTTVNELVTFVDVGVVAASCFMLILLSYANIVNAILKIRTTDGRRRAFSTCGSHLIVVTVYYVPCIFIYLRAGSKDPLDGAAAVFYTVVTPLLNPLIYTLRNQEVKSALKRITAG
How it was run: (§1)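 Transient luciferase assays in mammalian cell lines were common, though methods varied by source. The values come from published papers and their supplementary material, with extra details from the original authors when needed. Responsive refers to a measured signal the original authors judged statistically different from baseline, and non-responsive (inactive) to the remainder.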

OR10G3 (Homo sapiens) = target: T2, OR10G3 (Homo sapiens) (UniProt Q8NGC4)
T2 sequence (whole entry): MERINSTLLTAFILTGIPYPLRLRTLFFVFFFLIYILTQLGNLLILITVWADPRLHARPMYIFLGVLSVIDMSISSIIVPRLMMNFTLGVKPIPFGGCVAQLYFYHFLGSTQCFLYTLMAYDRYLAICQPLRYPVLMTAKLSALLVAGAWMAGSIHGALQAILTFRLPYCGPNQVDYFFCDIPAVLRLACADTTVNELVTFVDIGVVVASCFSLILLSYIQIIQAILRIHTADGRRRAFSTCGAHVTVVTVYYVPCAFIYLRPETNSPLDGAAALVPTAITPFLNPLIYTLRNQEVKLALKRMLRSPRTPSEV
How it was run: as §1

OR10G4 (Homo sapiens) = target: T3, OR10G4 (Homo sapiens) (UniProt Q8NGN3)
T3 sequence (whole entry): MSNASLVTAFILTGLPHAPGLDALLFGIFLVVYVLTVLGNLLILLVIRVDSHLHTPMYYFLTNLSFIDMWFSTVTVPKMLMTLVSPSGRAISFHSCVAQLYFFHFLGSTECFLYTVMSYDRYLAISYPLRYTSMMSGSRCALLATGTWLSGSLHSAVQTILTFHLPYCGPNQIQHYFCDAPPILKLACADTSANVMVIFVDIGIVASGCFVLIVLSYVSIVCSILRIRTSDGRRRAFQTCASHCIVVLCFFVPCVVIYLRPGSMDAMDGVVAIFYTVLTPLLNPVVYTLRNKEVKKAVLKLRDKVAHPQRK
How it was run: as §1

OR10G6 (Homo sapiens) = target: T4, OR10G6 (Homo sapiens) (UniProt Q8NH81)
T4 sequence (whole entry): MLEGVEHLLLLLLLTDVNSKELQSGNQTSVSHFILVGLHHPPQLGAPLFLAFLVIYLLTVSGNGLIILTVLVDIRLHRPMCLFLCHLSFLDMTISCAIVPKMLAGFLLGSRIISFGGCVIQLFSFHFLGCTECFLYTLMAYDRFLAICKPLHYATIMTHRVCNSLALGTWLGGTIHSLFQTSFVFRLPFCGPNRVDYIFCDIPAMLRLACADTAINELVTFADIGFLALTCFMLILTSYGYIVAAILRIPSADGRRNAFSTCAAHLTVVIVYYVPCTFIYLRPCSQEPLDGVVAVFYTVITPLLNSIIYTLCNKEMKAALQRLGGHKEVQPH
How it was run: as §1

OR10G7 (Homo sapiens) = target: T5, OR10G7 (Homo sapiens) (UniProt Q8NGN6)
T5 sequence (whole entry): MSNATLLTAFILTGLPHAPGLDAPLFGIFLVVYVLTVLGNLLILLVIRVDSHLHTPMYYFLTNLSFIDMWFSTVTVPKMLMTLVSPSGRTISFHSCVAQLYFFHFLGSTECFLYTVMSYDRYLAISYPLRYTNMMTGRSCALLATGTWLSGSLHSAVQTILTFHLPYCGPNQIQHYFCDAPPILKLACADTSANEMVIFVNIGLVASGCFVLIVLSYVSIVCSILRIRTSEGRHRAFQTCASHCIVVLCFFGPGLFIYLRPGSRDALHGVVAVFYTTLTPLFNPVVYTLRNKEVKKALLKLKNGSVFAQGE
How it was run: as §1

OR10G8 (Homo sapiens) = target: T6, OR10G8 (Homo sapiens) (UniProt Q8NGN5)
T6 sequence (whole entry): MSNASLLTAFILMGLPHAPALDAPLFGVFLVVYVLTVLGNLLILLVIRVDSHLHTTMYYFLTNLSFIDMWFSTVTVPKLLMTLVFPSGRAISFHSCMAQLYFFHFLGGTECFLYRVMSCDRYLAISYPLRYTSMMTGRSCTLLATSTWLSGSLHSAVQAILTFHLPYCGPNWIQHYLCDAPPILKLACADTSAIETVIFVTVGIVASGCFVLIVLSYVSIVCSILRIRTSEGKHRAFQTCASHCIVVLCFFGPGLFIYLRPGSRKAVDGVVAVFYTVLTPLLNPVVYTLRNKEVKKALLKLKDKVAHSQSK
How it was run: as §1

OR10G9 (Homo sapiens) = target: T7, OR10G9 (Homo sapiens) (UniProt Q8NGN4)
T7 sequence (whole entry): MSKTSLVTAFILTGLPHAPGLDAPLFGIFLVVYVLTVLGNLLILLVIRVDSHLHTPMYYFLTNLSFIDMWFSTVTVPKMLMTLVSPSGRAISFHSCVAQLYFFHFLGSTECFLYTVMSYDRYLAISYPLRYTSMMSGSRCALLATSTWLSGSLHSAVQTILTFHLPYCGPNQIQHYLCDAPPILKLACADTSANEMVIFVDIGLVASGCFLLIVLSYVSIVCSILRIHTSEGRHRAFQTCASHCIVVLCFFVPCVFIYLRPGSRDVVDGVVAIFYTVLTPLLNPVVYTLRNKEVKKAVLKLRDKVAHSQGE
How it was run: as §1

OR10H1 (Homo sapiens) = target: T8, OR10H1 (Homo sapiens) (UniProt Q9Y4A9)
T8 sequence (whole entry): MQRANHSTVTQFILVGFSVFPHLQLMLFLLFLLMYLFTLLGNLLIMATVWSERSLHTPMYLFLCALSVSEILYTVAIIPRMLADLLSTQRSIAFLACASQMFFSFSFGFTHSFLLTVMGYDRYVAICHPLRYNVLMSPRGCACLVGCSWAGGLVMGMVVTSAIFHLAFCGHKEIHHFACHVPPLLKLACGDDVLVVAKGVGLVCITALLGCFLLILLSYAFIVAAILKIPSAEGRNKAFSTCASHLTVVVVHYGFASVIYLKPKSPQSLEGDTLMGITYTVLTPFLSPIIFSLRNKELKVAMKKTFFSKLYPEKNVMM
How it was run: as §1

OR10H2 (Homo sapiens) = target: T9, OR10H2 (Homo sapiens) (UniProt O60403)
T9 sequence (whole entry): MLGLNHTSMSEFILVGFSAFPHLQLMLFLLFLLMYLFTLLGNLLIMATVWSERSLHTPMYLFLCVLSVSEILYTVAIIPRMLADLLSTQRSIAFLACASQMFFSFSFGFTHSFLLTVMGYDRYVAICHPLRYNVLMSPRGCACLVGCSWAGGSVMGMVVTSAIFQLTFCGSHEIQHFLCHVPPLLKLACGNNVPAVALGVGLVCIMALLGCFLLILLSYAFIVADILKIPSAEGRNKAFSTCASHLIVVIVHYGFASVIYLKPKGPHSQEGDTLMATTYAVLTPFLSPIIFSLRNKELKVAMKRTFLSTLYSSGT
How it was run: as §1

OR10H3 (Homo sapiens) = target: T10, OR10H3 (Homo sapiens) (UniProt O60404)
T10 sequence (whole entry): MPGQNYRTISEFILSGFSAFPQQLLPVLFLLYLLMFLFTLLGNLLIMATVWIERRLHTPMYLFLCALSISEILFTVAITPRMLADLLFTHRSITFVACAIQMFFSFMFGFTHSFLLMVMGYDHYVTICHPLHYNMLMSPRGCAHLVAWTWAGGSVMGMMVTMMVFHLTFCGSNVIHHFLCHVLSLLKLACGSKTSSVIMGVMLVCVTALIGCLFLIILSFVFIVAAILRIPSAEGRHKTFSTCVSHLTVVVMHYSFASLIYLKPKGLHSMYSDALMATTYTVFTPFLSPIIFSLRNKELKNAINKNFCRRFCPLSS
How it was run: as §1

Measured: odorant receptor agonist call;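 further: active if original authors judged signal statistically different from baseline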

CC(=O)c1c(C)c([N+](=O)[O-])c(C(C)(C)C)c([N+](=O)[O-])c1C
inactive: OR10G2 (Homo sapiens) | OR10G3 (Homo sapiens) | OR10G4 (Homo sapiens) | OR10G6 (Homo sapiens) | OR10G7 (Homo sapiens) | OR10G8 (Homo sapiens) | OR10G9 (Homo sapiens) | OR10H1 (Homo sapiens) | OR10H2 (Homo sapiens) | OR10H3 (Homo sapiens)

CCCCCC(S)C(C)CO (configuration not stated)
inactive: OR10G2 (Homo sapiens) | OR10G3 (Homo sapiens) | OR10G4 (Homo sapiens) | OR10G6 (Homo sapiens) | OR10G7 (Homo sapiens) | OR10G8 (Homo sapiens) | OR10G9 (Homo sapiens) | OR10H1 (Homo sapiens) | OR10H2 (Homo sapiens) | OR10H3 (Homo sapiens)

Cc1cnc(C)c(C)n1
inactive: OR10G2 (Homo sapiens) | OR10G3 (Homo sapiens) | OR10G4 (Homo sapiens) | OR10G6 (Homo sapiens) | OR10G7 (Homo sapiens) | OR10G8 (Homo sapiens) | OR10G9 (Homo sapiens) | OR10H1 (Homo sapiens) | OR10H2 (Homo sapiens) | OR10H3 (Homo sapiens)

c1ccccc1
inactive: OR10H1 (Homo sapiens)

CC1=C(O)C(=O)OC1C (configuration not stated)
inactive: OR10G2 (Homo sapiens) | OR10G3 (Homo sapiens) | OR10G4 (Homo sapiens) | OR10G6 (Homo sapiens) | OR10G7 (Homo sapiens) | OR10G8 (Homo sapiens) | OR10G9 (Homo sapiens) | OR10H1 (Homo sapiens) | OR10H2 (Homo sapiens) | OR10H3 (Homo sapiens)

CCCCCCC=CCCC=O
inactive: OR10G2 (Homo sapiens) | OR10G3 (Homo sapiens) | OR10G4 (Homo sapiens) | OR10G6 (Homo sapiens) | OR10G7 (Homo sapiens) | OR10G8 (Homo sapiens) | OR10G9 (Homo sapiens) | OR10H1 (Homo sapiens) | OR10H2 (Homo sapiens) | OR10H3 (Homo sapiens)

CCCCC(S)C(C)CO (configuration not stated)
inactive: OR10G2 (Homo sapiens) | OR10G3 (Homo sapiens) | OR10G4 (Homo sapiens) | OR10G6 (Homo sapiens) | OR10G7 (Homo sapiens) | OR10G8 (Homo sapiens) | OR10G9 (Homo sapiens) | OR10H1 (Homo sapiens) | OR10H2 (Homo sapiens) | OR10H3 (Homo sapiens)

CCC1OC(=O)C(O)=C1C (configuration not stated)
inactive: OR10G2 (Homo sapiens) | OR10G3 (Homo sapiens) | OR10G4 (Homo sapiens) | OR10G6 (Homo sapiens) | OR10G7 (Homo sapiens) | OR10G8 (Homo sapiens) | OR10G9 (Homo sapiens) | OR10H1 (Homo sapiens) | OR10H2 (Homo sapiens) | OR10H3 (Homo sapiens)

CCCCCCCCC(=O)O
inactive: OR10G8 (Homo sapiens)

CCC(S)C(C)CO (configuration not stated)
inactive: OR10G2 (Homo sapiens) | OR10G3 (Homo sapiens) | OR10G4 (Homo sapiens) | OR10G6 (Homo sapiens) | OR10G7 (Homo sapiens) | OR10G8 (Homo sapiens) | OR10G9 (Homo sapiens) | OR10H1 (Homo sapiens) | OR10H2 (Homo sapiens) | OR10H3 (Homo sapiens)

CC(CO)CS (configuration not stated)
inactive: OR10G2 (Homo sapiens) | OR10G3 (Homo sapiens) | OR10G4 (Homo sapiens) | OR10G6 (Homo sapiens) | OR10G7 (Homo sapiens) | OR10G8 (Homo sapiens) | OR10G9 (Homo sapiens) | OR10H1 (Homo sapiens) | OR10H2 (Homo sapiens) | OR10H3 (Homo sapiens)

CC1CCCCCCCCCCCCC(=O)C1 (configuration not stated)
inactive: OR10G2 (Homo sapiens) | OR10G3 (Homo sapiens) | OR10G4 (Homo sapiens) | OR10G6 (Homo sapiens) | OR10G7 (Homo sapiens) | OR10G8 (Homo sapiens) | OR10G9 (Homo sapiens) | OR10H1 (Homo sapiens) | OR10H2 (Homo sapiens) | OR10H3 (Homo sapiens)

CCCC(S)CCOC(C)=O (configuration not stated)
inactive: OR10G2 (Homo sapiens) | OR10G3 (Homo sapiens) | OR10G4 (Homo sapiens) | OR10G6 (Homo sapiens) | OR10G7 (Homo sapiens) | OR10G8 (Homo sapiens) | OR10G9 (Homo sapiens) | OR10H1 (Homo sapiens) | OR10H2 (Homo sapiens) | OR10H3 (Homo sapiens)

CC1=NC(C)C(C)S1 (configuration not stated)
inactive: OR10G2 (Homo sapiens) | OR10G3 (Homo sapiens) | OR10G4 (Homo sapiens) | OR10G6 (Homo sapiens) | OR10G7 (Homo sapiens) | OR10G8 (Homo sapiens) | OR10G9 (Homo sapiens) | OR10H1 (Homo sapiens) | OR10H2 (Homo sapiens) | OR10H3 (Homo sapiens)

CCC1OC(C)=C(O)C1=O (configuration not stated)
inactive: OR10G2 (Homo sapiens) | OR10G3 (Homo sapiens) | OR10G4 (Homo sapiens) | OR10G6 (Homo sapiens) | OR10G7 (Homo sapiens) | OR10G8 (Homo sapiens) | OR10G9 (Homo sapiens) | OR10H1 (Homo sapiens) | OR10H2 (Homo sapiens) | OR10H3 (Homo sapiens)

CCCCCC(=O)C(C)C(C)=O (configuration not stated)
inactive: OR10G2 (Homo sapiens) | OR10G3 (Homo sapiens) | OR10G4 (Homo sapiens) | OR10G6 (Homo sapiens) | OR10G7 (Homo sapiens) | OR10G8 (Homo sapiens) | OR10G9 (Homo sapiens) | OR10H1 (Homo sapiens) | OR10H2 (Homo sapiens) | OR10H3 (Homo sapiens)

CC1=C(O)C(=O)C(C)O1 (configuration not stated)
inactive: OR10G2 (Homo sapiens) | OR10G3 (Homo sapiens) | OR10G4 (Homo sapiens) | OR10G6 (Homo sapiens) | OR10G7 (Homo sapiens) | OR10G8 (Homo sapiens) | OR10G9 (Homo sapiens) | OR10H1 (Homo sapiens) | OR10H2 (Homo sapiens) | OR10H3 (Homo sapiens)

Reference: the M2OR odorant receptor database
